Converted amounts (≈) assume the structure as drawn.
Legend:
Escherichia coli = assay: Antibacterial activity against Escherichia coli ATCC25922 after 24 hrs by microdilution method; format: functional; details: ATCC25922, 24 h
Summary of the method: (§1)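 MIC taken as the lowest concentration with no visible bacterial growth after 18-24 h at 37 °C, given in μg/mL; modal value of multiple experiments.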

Staphylococcus aureus [1] = assay: Antibacterial activity against methicillin- and quinolone-resistant Staphylococcus aureus ATCC700699 after 24 hrs by microdilution method; format: functional; details: ATCC700699, 24 h
Summary of the method: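 Broth microdilution; MIC read as the lowest compound concentration that prevents visible bacterial growth after incubation at 37 °C for 18–24 h, and expressed in μg/mL.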

[2] = Cytotoxicity against human Hep2 cells after 72 hrs by alamar blue assay; format: cell-based; details: HEp-2 cells
Staphylococcus aureus [3] = assay: Antibacterial activity against methicillin-sensitive Staphylococcus aureus ATCC 29213 after 24 hrs by microdilution method; format: functional; details: ATCC 29213, 24 h; summary of the method: as §1

Row | SMILES | MIC (Escherichia coli) [µg/mL] | MIC (Staphylococcus aureus [1]) [µg/mL] | CC50 at 72 h [2] [µM] | MIC (Staphylococcus aureus [3]) [µg/mL]
1 | COc1c(N2CCNCC2)c(F)cc2c(=O)c3c(=O)[nH]sc3n(C3CC3)c12 | 0.03 (≈ 0.0768 µM) | 4 (≈ 10.2 µM) | 27 | 0.06 (≈ 0.154 µM)
2 | COc1c(N2CC[C@@H](N)C2)c(F)cc2c(=O)c3c(=O)[nH]sc3n(C3CC3)c12 | 0.008 (≈ 0.0205 µM) | 2 (≈ 5.12 µM) | 25 | 0.03 (≈ 0.0768 µM)
3 | COc1c(N2CC[C@H](N)C2)c(F)cc2c(=O)c3c(=O)[nH]sc3n(C3CC3)c12 | 0.008 (≈ 0.0205 µM) | 0.5 (≈ 1.28 µM) | 19 | 0.008 (≈ 0.0205 µM)
4 | CN[C@@H]1CCN(c2c(F)cc3c(=O)c4c(=O)[nH]sc4n(C4CC4)c3c2OC)C1 | 0.06 (≈ 0.148 µM) | 4 (≈ 9.89 µM) | 42 | 0.006 (≈ 0.0148 µM)
5 | CN[C@H]1CCN(c2c(F)cc3c(=O)c4c(=O)[nH]sc4n(C4CC4)c3c2OC)C1 | 0.06 (≈ 0.148 µM) | 2 (≈ 4.94 µM) | 41 | 0.03 (≈ 0.0742 µM)
6 | COc1c(N2CC[C@H](CN)C2)c(F)cc2c(=O)c3c(=O)[nH]sc3n(C3CC3)c12 | 0.03 (≈ 0.0742 µM) | 0.25 (≈ 0.618 µM) | 11 | 0.008 (≈ 0.0198 µM)
7 | COc1c(N2CC[C@@H](CN)C2)c(F)cc2c(=O)c3c(=O)[nH]sc3n(C3CC3)c12 | 0.004 (≈ 0.00989 µM) | 0.25 (≈ 0.618 µM) | 11 | 0.008 (≈ 0.0198 µM)
8 | CNC[C@@H]1CCN(c2c(F)cc3c(=O)c4c(=O)[nH]sc4n(C4CC4)c3c2OC)C1 | 0.06 (≈ 0.143 µM) | 0.5 (≈ 1.19 µM) | 28 | 0.008 (≈ 0.0191 µM)
9 | COc1c(N2CC[C@@H](CNCCF)C2)c(F)cc2c(=O)c3c(=O)[nH]sc3n(C3CC3)c12 | 0.03 (≈ 0.0666 µM) | 0.13 (≈ 0.289 µM) | 18 | 0.008 (≈ 0.0178 µM)
10 | COc1c(N2CC[C@@H](CNC(C)C)C2)c(F)cc2c(=O)c3c(=O)[nH]sc3n(C3CC3)c12 | 0.06 (≈ 0.134 µM) | 0.5 (≈ 1.12 µM) | 33 | 0.02 (≈ 0.0448 µM)
11 | COc1c(N2CC[C@@H](CNC3CC3)C2)c(F)cc2c(=O)c3c(=O)[nH]sc3n(C3CC3)c12 | 0.03 (≈ 0.0675 µM) | 0.06 (≈ 0.135 µM) | 23 | 0.004 (≈ 0.009 µM)
12 | COc1c(N2CC[C@@H](CN(C)C)C2)c(F)cc2c(=O)c3c(=O)[nH]sc3n(C3CC3)c12 | 0.13 (≈ 0.301 µM) | 4 (≈ 9.25 µM) | > 100 | 0.06 (≈ 0.139 µM)
13 | COc1c(N2CC[C@@H]([C@@H](C)N)C2)c(F)cc2c(=O)c3c(=O)[nH]sc3n(C3CC3)c12 | 0.03 (≈ 0.0717 µM) | 0.25 (≈ 0.597 µM) | 33 | 0.02 (≈ 0.0478 µM)
14 | COc1c(N2CC[C@H]([C@@H](C)N)C2)c(F)cc2c(=O)c3c(=O)[nH]sc3n(C3CC3)c12 | 0.06 (≈ 0.143 µM) | 1 (≈ 2.39 µM) | 51 | 0.02 (≈ 0.0478 µM)
15 | COc1c(N2CC[C@H]([C@H](C)N)C2)c(F)cc2c(=O)c3c(=O)[nH]sc3n(C3CC3)c12 | 0.06 (≈ 0.143 µM) | 1 (≈ 2.39 µM) | 15 | 0.03 (≈ 0.0717 µM)
16 | CN[C@H](C)[C@@H]1CCN(c2c(F)cc3c(=O)c4c(=O)[nH]sc4n(C4CC4)c3c2OC)C1 | 0.06 (≈ 0.139 µM) | 0.5 (≈ 1.16 µM) | 29 | 0.02 (≈ 0.0462 µM)
17 | CCN[C@@H](C)[C@@H]1CCN(c2c(F)cc3c(=O)c4c(=O)[nH]sc4n(C4CC4)c3c2OC)C1 | 0.06 (≈ 0.134 µM) | 0.13 (≈ 0.291 µM) | 27 | 0.004 (≈ 0.00896 µM)
18 | COc1c(N2CC[C@@H]([C@@H](C)NCCF)C2)c(F)cc2c(=O)c3c(=O)[nH]sc3n(C3CC3)c12 | 0.06 (≈ 0.129 µM) | 0.25 (≈ 0.538 µM) | 74 | 0.004 (≈ 0.00861 µM)
19 | COc1c(N2CC[C@@H]([C@H](C)N(C)C)C2)c(F)cc2c(=O)c3c(=O)[nH]sc3n(C3CC3)c12 | 0.06 (≈ 0.134 µM) | 0.5 (≈ 1.12 µM) | 39 | 0.008 (≈ 0.0179 µM)
20 | COc1c(N2CC[C@H](C(C)(C)N)C2)c(F)cc2c(=O)c3c(=O)[nH]sc3n(C3CC3)c12 | 0.13 (≈ 0.301 µM) | 2 (≈ 4.62 µM) | 61 | 0.03 (≈ 0.0694 µM)
21 | CNC(C)(C)[C@@H]1CCN(c2c(F)cc3c(=O)c4c(=O)[nH]sc4n(C4CC4)c3c2OC)C1 | 0.13 (≈ 0.291 µM) | 0.13 (≈ 0.291 µM) | 28 | 0.008 (≈ 0.0179 µM)
22 | CCNC(C)(C)[C@@H]1CCN(c2c(F)cc3c(=O)c4c(=O)[nH]sc4n(C4CC4)c3c2OC)C1 | 0.13 (≈ 0.282 µM) | 0.5 (≈ 1.09 µM) | 50 | 0.02 (≈ 0.0434 µM)
23 | COc1c(N2CC[C@@H](C(C)(C)NCCF)C2)c(F)cc2c(=O)c3c(=O)[nH]sc3n(C3CC3)c12 | 0.06 (≈ 0.125 µM) | 0.06 (≈ 0.125 µM) | 19 | 0.004 (≈ 0.00836 µM)

Row | SMILES | MIC (Escherichia coli) [µg/mL] | MIC (Staphylococcus aureus [1]) [µg/mL] | CC50 at 72 h [2] [µM] | MIC (Staphylococcus aureus [3]) [µg/mL]
24 | COc1c(N2CC[C@@H](C(C)(C)NCC(C)C)C2)c(F)cc2c(=O)c3c(=O)[nH]sc3n(C3CC3)c12 | 1 (≈ 2.05 µM) | 2 (≈ 4.09 µM) | 88 | 0.06 (≈ 0.123 µM)
25 | COc1c(N2CC[C@@H](C(C)(C)N(C)C)C2)c(F)cc2c(=O)c3c(=O)[nH]sc3n(C3CC3)c12 | 0.13 (≈ 0.282 µM) | 1 (≈ 2.17 µM) | 90 | 0.06 (≈ 0.13 µM)
26 | COc1c(N2CC[C@@H](C3(N)CC3)C2)c(F)cc2c(=O)c3c(=O)[nH]sc3n(C3CC3)c12 | 0.008 (≈ 0.0186 µM) | 0.06 (≈ 0.139 µM) | 4 | 0.001 (≈ 0.00232 µM)
27 | CC[C@@H](NC)[C@@H]1CCN(c2c(F)cc3c(=O)c4c(=O)[nH]sc4n(C4CC4)c3c2OC)C1 | 0.13 (≈ 0.291 µM) | 2 (≈ 4.48 µM) | 58 | 0.03 (≈ 0.0672 µM)
28 | O=c1[nH]sc2c1c(=O)c1cc(F)c(N3CCNCC3)cc1n2C1CC1 | 0.004 (≈ 0.0111 µM) | 4 (≈ 11.1 µM) | 7 | 0.06 (≈ 0.166 µM)
29 | COc1c(N2CC[C@@H](C(C)N)C2)c(F)cc2c(=O)c3c(=O)[nH]sc3n(C3CC3)c12 (mixture of isomers) | 0.02 | 0.06 | 9 | 0.004
30 | COc1c(N2CC[C@H](C(C)N)C2)c(F)cc2c(=O)c3c(=O)[nH]sc3n(C3CC3)c12 (mixture of isomers) | 0.06 | 1 |  | 0.03
31 | CNC(C)[C@@H]1CCN(c2c(F)cc3c(=O)c4c(=O)[nH]sc4n(C4CC4)c3c2OC)C1 (mixture of isomers) | 0.03 | 0.25 | 42 | 0.008
32 | CNC(C)[C@H]1CCN(c2c(F)cc3c(=O)c4c(=O)[nH]sc4n(C4CC4)c3c2OC)C1 (mixture of isomers) | 0.13 | 2 | > 100 | 0.06
33 | CCNC(C)[C@@H]1CCN(c2c(F)cc3c(=O)c4c(=O)[nH]sc4n(C4CC4)c3c2OC)C1 (mixture of isomers) | 0.06 | 0.25 | 40 | 0.008
34 | COc1c(N2CC[C@@H](C(C)NCC(F)(F)F)C2)c(F)cc2c(=O)c3c(=O)[nH]sc3n(C3CC3)c12 (mixture of isomers) |  | 4 | 41 | 0.13
35 | COc1c(N2CC[C@@H](C(C)NC(C)C)C2)c(F)cc2c(=O)c3c(=O)[nH]sc3n(C3CC3)c12 (mixture of isomers) | 0.5 | 0.5 | 51 | 0.02
36 | COc1c(N2CC[C@@H](C(C)NC3CC3)C2)c(F)cc2c(=O)c3c(=O)[nH]sc3n(C3CC3)c12 (mixture of isomers) | 0.06 | 0.06 | 25 | 0.004
37 | COc1c(N2CC[C@H](C(C)NC3CC3)C2)c(F)cc2c(=O)c3c(=O)[nH]sc3n(C3CC3)c12 (mixture of isomers) | 0.13 | 0.13 | 43 | 0.02
38 | COc1c(N2CC[C@@H](C(C)NCC3CC3)C2)c(F)cc2c(=O)c3c(=O)[nH]sc3n(C3CC3)c12 (mixture of isomers) | 0.25 | 0.5 | 43 | 0.03
39 | COc1c(N2CC[C@@H](C(C)NC3CCCC3)C2)c(F)cc2c(=O)c3c(=O)[nH]sc3n(C3CC3)c12 (mixture of isomers) |  | 4 | 42 | 0.06
40 | COc1c(N2CC[C@@H](C(C)N(C)C)C2)c(F)cc2c(=O)c3c(=O)[nH]sc3n(C3CC3)c12 (mixture of isomers) | 0.06 | 1 | 40 | 0.03
41 | CC[C@H](NC)[C@@H]1CCN(c2c(F)cc3c(=O)c4c(=O)[nH]sc4n(C4CC4)c3c2OC)C1 (mixture of isomers) | 0.06 | 0.5 | 29 | 0.008
42 | COc1c(N2CC[C@@H](C(N)c3nccs3)C2)c(F)cc2c(=O)c3c(=O)[nH]sc3n(C3CC3)c12 (mixture of isomers) | 0.13 | 0.06 | 5 | 0.004
43 | COc1c(N2CC[C@@H](C(N)c3ncco3)C2)c(F)cc2c(=O)c3c(=O)[nH]sc3n(C3CC3)c12 (mixture of isomers) | 0.06 | 0.25 | 5 | 0.004
44 | COc1c(N2CC[C@@H](C(N)c3ccccn3)C2)c(F)cc2c(=O)c3c(=O)[nH]sc3n(C3CC3)c12 (mixture of isomers) | 0.06 | 0.13 | 1 | 0.008
45 | COc1c(N2CCC(CNCC(C)C)C2)c(F)cc2c(=O)c3c(=O)[nH]sc3n(C3CC3)c12 (racemic) | 0.13 (≈ 0.282 µM) | 4 (≈ 8.68 µM) | 46 | 0.06 (≈ 0.13 µM)
46 | COc1c(N2CCC(C(C)(C)NC3CC3)C2)c(F)cc2c(=O)c3c(=O)[nH]sc3n(C3CC3)c12 (racemic) | 0.25 (≈ 0.529 µM) | 0.25 (≈ 0.529 µM) | 54 | 0.02 (≈ 0.0423 µM)

Source: ChEMBL document CHEMBL1772978, “Exploration of the activity of 7-pyrrolidino-8-methoxyisothiazoloquinolones against methicillin-resistant Staphylococcus aureus (MRSA)” (J Med Chem, 2011)
